Measured values reported in ChEMBL document CHEMBL5058577, “EUbOPEN Chemogenomics Library 2 (Multiplex)” (2022).

Test system: U2OS
Experiment: Multiplex assay against U2OS
Assay type: toxicity, cell-based
Conditions: human
How it was run: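 Values for tubulin, mitochondrial-mass and membrane-permeability phenotypes are per cents of cells with healthy nuclei. These cells were identified by CellPathfinder machine-learning gating of live cells that had been stained at seeding with Hoechst33342, BioTracker Green Microtubule Cytoskeleton Dye, MitoTracker Red and Annexin V Alexa Fluor 680 and imaged on a CQ1 microscope at 37°C and 5% CO2 after compound addition. The gating first set Hoechst high-intensity objects apart from normal cells, then split normal cells into healthy, pyknosed or fragmented nuclei, and pyknosed cells into mitotic or apoptotic.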

[1] = 12 h, 1 µM, compound concentration 1 uM, replicate 1
[2] = 12 h, 1 µM, compound concentration 1 uM, replicate 2
[3] = 12 h, 10 µM, compound concentration 10 uM, replicate 1
[4] = 12 h, 10 µM, compound concentration 10 uM, replicate 2
[5] = 24 h, 1 µM, compound concentration 1 uM, replicate 1
[6] = 24 h, 1 µM, compound concentration 1 uM, replicate 2
[7] = 24 h, 10 µM, compound concentration 10 uM, replicate 1
[8] = 24 h, 10 µM, compound concentration 10 uM, replicate 2
[9] = 48 h, 1 µM, compound concentration 1 uM, replicate 1
[10] = 48 h, 1 µM, compound concentration 1 uM, replicate 2
[11] = 48 h, 10 µM, compound concentration 10 uM, replicate 1
[12] = 48 h, 10 µM, compound concentration 10 uM, replicate 2

## O=C(NCCO)c1cccc(-c2cc(Nc3ccc(OC(F)(F)F)cc3)ncn2)c1
[1]
  Population Apoptotic (%): 64%
  Population Fragmented Nuclei (%): 13%
  Population Healthy Nuclei (%): 72%
  Population Hoechst High Intensity Objects (%): 1%
  Population Membrane Permeable-Phenotype (%): 3%
  Population Mitochondria Different-Phenotype (%): 3%
  Population Mitotic Cells (%): 35%
  Population Normal (%): 98%
  Population Pyknosed Nuclei (%): 13%
  Population Tubulin-Different-Phenotype (%): 1%
  Total Cell Count: 213
[2]
  Population Apoptotic (%): 84%
  Population Fragmented Nuclei (%): 15%
  Population Healthy Nuclei (%): 73%
  Population Membrane Permeable-Phenotype (%): 4%
  Population Mitotic Cells (%): 15%
  Population Pyknosed Nuclei (%): 10%
  Population Tubulin-Different-Phenotype (%): 4%
  Total Cell Count: 128
[3]
  Population Apoptotic (%): 84%
  Population Fragmented Nuclei (%): 21%
  Population Healthy Nuclei (%): 66%
  Population Hoechst High Intensity Objects (%): 4%
  Population Membrane Permeable-Phenotype (%): 9%
  Population Mitochondria Different-Phenotype (%): 7%
  Population Mitotic Cells (%): 15%
  Population Normal (%): 95%
  Population Pyknosed Nuclei (%): 12%
  Population Tubulin-Different-Phenotype (%): 6%
  Total Cell Count: 274
[4]
  Population Apoptotic (%): 100%
  Population Fragmented Nuclei (%): 20%
  Population Healthy Nuclei (%): 68%
  Population Hoechst High Intensity Objects (%): 2%
  Population Mitochondria Different-Phenotype (%): 15%
  Population Mitotic Cells (%): 0%
  Population Normal (%): 97%
  Population Tubulin-Different-Phenotype (%): 3%
  Total Cell Count: 77
[5]
  Population Apoptotic (%): 70%
  Population Fragmented Nuclei (%): 16%
  Population Healthy Nuclei (%): 73%
  Population Hoechst High Intensity Objects (%): 1%
  Population Membrane Permeable-Phenotype (%): 3%
  Population Mitochondria Different-Phenotype (%): 3%
  Population Mitotic Cells (%): 29%
  Population Normal (%): 98%
  Population Pyknosed Nuclei (%): 9%
  Population Tubulin-Different-Phenotype (%): 2%
  Total Cell Count: 256
[6]
  Population Apoptotic (%): 86%
  Population Fragmented Nuclei (%): 20%
  Population Healthy Nuclei (%): 69%
  Population Membrane Permeable-Phenotype (%): 7%
  Population Mitochondria Different-Phenotype (%): 5%
  Population Mitotic Cells (%): 13%
  Population Tubulin-Different-Phenotype (%): 4%
  Total Cell Count: 156
[7]
  Population Apoptotic (%): 82%
  Population Fragmented Nuclei (%): 22%
  Population Healthy Nuclei (%): 64%
  Population Hoechst High Intensity Objects (%): 4%
  Population Membrane Permeable-Phenotype (%): 6%
  Population Mitochondria Different-Phenotype (%): 3%
  Population Mitotic Cells (%): 17%
  Population Normal (%): 95%
  Population Pyknosed Nuclei (%): 12%
  Population Tubulin-Different-Phenotype (%): 1%
  Total Cell Count: 344
[8]
  Population Apoptotic (%): 100%
  Population Fragmented Nuclei (%): 15%
  Population Healthy Nuclei (%): 78%
  Population Hoechst High Intensity Objects (%): 1%
  Population Membrane Permeable-Phenotype (%): 12%
  Population Mitochondria Different-Phenotype (%): 13%
  Population Mitotic Cells (%): 0%
  Population Normal (%): 98%
  Population Pyknosed Nuclei (%): 5%
  Population Tubulin-Different-Phenotype (%): 4%
  Total Cell Count: 96
[9]
  Population Apoptotic (%): 88%
  Population Fragmented Nuclei (%): 15%
  Population Healthy Nuclei (%): 75%
  Population Hoechst High Intensity Objects (%): 2%
  Population Membrane Permeable-Phenotype (%): 6%
  Population Mitochondria Different-Phenotype (%): 3%
  Population Mitotic Cells (%): 11%
  Population Normal (%): 97%
  Population Pyknosed Nuclei (%): 8%
  Population Tubulin-Different-Phenotype (%): 4%
  Total Cell Count: 417
[10]
  Population Apoptotic (%): 96%
  Population Fragmented Nuclei (%): 20%
  Population Healthy Nuclei (%): 65%
  Population Membrane Permeable-Phenotype (%): 9%
  Population Mitochondria Different-Phenotype (%): 4%
  Population Mitotic Cells (%): 3%
  Population Pyknosed Nuclei (%): 14%
  Population Tubulin-Different-Phenotype (%): 6%
  Total Cell Count: 206
[11]
  Population Apoptotic (%): 92%
  Population Fragmented Nuclei (%): 18%
  Population Healthy Nuclei (%): 72%
  Population Hoechst High Intensity Objects (%): 3%
  Population Membrane Permeable-Phenotype (%): 8%
  Population Mitochondria Different-Phenotype (%): 3%
  Population Mitotic Cells (%): 7%
  Population Normal (%): 96%
  Population Pyknosed Nuclei (%): 9%
  Population Tubulin-Different-Phenotype (%): 6%
  Total Cell Count: 473
[12]
  Population Apoptotic (%): 91%
  Population Fragmented Nuclei (%): 26%
  Population Healthy Nuclei (%): 64%
  Population Hoechst High Intensity Objects (%): 2%
  Population Membrane Permeable-Phenotype (%): 5%
  Population Mitochondria Different-Phenotype (%): 7%
  Population Mitotic Cells (%): 8%
  Population Normal (%): 97%
  Population Pyknosed Nuclei (%): 8%
  Population Tubulin-Different-Phenotype (%): 1%
  Total Cell Count: 143
